The text below walks through data of ChEMBL document CHEMBL3108663, “Cembrane-type diterpenoids from the Chinese liverworts Chandonanthus hirtellus and C. birmensis” (J Nat Prod, 2014).

Structures are written as SMILES.

Assay type in all cases: functional, cell-based
Test [1] can be described thus: Cytotoxicity against rat PC12 cells after 24 hrs by MTT assay. The conditions noted are these: PC-12, 24 h. In a few lines: (§1)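 Cells plated 24 h before treatment, then exposed continuously to a range of compound concentrations for 24 h. MTT added and incubated 4 h at 37 °C under 5% CO2. Absorbance read at 570 nm. IC50 taken from plotted results with untreated cells set at 100%. Run at least three times; means ± SD of triplicates.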
A general note: Formazan colour is commonly taken as a measure of viable cells.

The test system of another test is NCI-H1299. As to the kind of experiment: Cytotoxicity against human NCI-H1299 cells after 24 hrs by MTT assay. The conditions noted are these: NCI-H1299, 24 h. Summed up:
as §1

In a further test the test system is A549. Kind of test: Cytotoxicity against human A549 cells after 24 hrs by MTT assay. The note with it: A549, 24 h. In a few lines: as §1
Another test has as its system DU-145. As to the kind of experiment: Cytotoxicity against human DU145 cells after 24 hrs by MTT assay. The note with it: DU-145, 24 h. Summed up: as §1
In a further test the test system is NCI-H292. As to the kind of experiment: Cytotoxicity against human NCI-H292 cells after 24 hrs by MTT assay. The conditions noted are these: NCI-H292, 24 h. Summed up:
as §1

The nature of test [2]: Cytotoxicity against human A172 cells after 24 hrs by MTT assay. The conditions noted are these: A 172, 24 h. Summed up: as §1
Another test relates to PC-3. As to the kind of experiment: Cytotoxicity against human PC3 cells after 24 hrs by MTT assay. The conditions noted are these: PC-3, 24 h. In a few lines: as §1

With `CC(=O)O[C@@]1(C)CCC(=O)[C@@H](C)CCC[C@]2(C)O[C@H]2C(=O)C(=C(C)C)CC1`, the 50% inhibitory concentration (IC50) was found to be 24.5 µM in test [1]; 17.2 µM with NCI-H1299; 31.1 µM in the test with A549; 43.7 µM in the test on DU-145; 21.4 µM with NCI-H292; 23.1 µM in test [2]. This compound registered an IC50 in the test with PC-3 of 24.3 µM.

On to `CC(=O)O[C@@]1(C)CCC(=O)[C@H](C)CCC[C@]2(C)O[C@H]2C(=O)C(=C(C)C)CC1`, for which the IC50 in test [1] is 43.8 µM; in the test with NCI-H1299 it was 19.5 µM; in the test on A549 it was above 50 µM; in the test on DU-145, above 50 µM; in the test on NCI-H292, 38.9 µM; in test [2], 31.9 µM. For the same compound, the midpoint of inhibition with PC-3, the IC50, lay at 44.9 µM.

`CC(=O)O[C@@]1(C)CCC(=O)/C(C)=C/CC[C@]2(C)O[C@H]2C(=O)C(=C(C)C)CC1`: the IC50 in test [1] is 40.6 µM; with NCI-H1299 it was 40.3 µM; with A549, above 50 µM; in the test with DU-145, above 50 µM; in the test with NCI-H292 it was 48.7 µM; in test [2] it was 37.3 µM. Besides, the IC50 in the test on PC-3 was above 50 µM.

`CC(=O)O[C@]1(C)CCC(=C(C)C)C(=O)[C@@H]2O[C@@]2(C)CC/C=C(\C)[C@H](O)CC1`: the IC50 was 30.2 µM in test [1]; 20.9 µM in the test on NCI-H1299; 21.5 µM with A549; above 50 µM in the test with DU-145; above 50 µM in the test on NCI-H292; above 50 µM in test [2]. This compound gave an IC50 with PC-3 above 50 µM.

Take `CC(=O)O[C@@]1(C)C/C=C2\O[C@H](C[C@@H]2C)C[C@]2(C)O[C@H]2C(=O)C(=C(C)C)CC1`: the IC50 was 41.1 µM in test [1]; 28.3 µM in the test with NCI-H1299; above 50 µM in the test with A549; above 50 µM in the test with DU-145; above 50 µM with NCI-H292; above 50 µM in test [2]. This compound displayed an IC50 in the test with PC-3 above 50 µM.

For `CC(=O)O[C@]1(C)CCC(=C(C)C)C(=O)[C@@H]2O[C@@]2(C)C[C@H]2C[C@H](C)[C@@](O)(CC1)O2`, the IC50 in test [1] is 37.1 µM; with NCI-H1299 it was 23.5 µM; in the test on A549 it was above 50 µM; in the test on DU-145 it was above 50 µM; in the test on NCI-H292 it was above 50 µM; in test [2], above 50 µM. Also, in the test on PC-3, the IC50 was above 50 µM.

For the compound `CC(=O)O[C@@]1(C)CCC/C(C)=C/CC[C@@]2(C)O[C@@H]2C(=O)C(=C(C)C)CC1`, the concentration for half-maximal inhibition (IC50) was 47.1 µM in test [1]; 41.6 µM in the test with NCI-H1299; above 50 µM in the test with A549; above 50 µM with DU-145; above 50 µM in the test with NCI-H292; above 50 µM in test [2]. Moreover, the IC50 with PC-3 was above 50 µM.

Turning to `CC(C)=C1CC[C@]2(C)CC[C@]3(O[C@H](C[C@@H]3C)C[C@]3(C)O[C@H]3C1=O)O2`, the IC50 is 36.4 µM in test [1]; above 50 µM with NCI-H1299; above 50 µM in the test with A549; above 50 µM in the test with DU-145; above 50 µM in the test on NCI-H292; above 50 µM in test [2]. The same compound yielded an IC50 in the test on PC-3 above 50 µM.

As to `CC(C)=C1CC[C@]2(C)CC[C@]3(O[C@H](C[C@H]3C)C[C@]3(C)O[C@H]3C1=O)O2`, the IC50 in test [1] was above 50 µM; in the test with NCI-H1299 it was above 50 µM; with A549, above 50 µM; in the test on DU-145 it was above 50 µM; with NCI-H292, 48.1 µM; in test [2] it was above 50 µM. For the same compound, the IC50 in the test with PC-3 is above 50 µM.

For the compound `CC(=O)O[C@H]1C[C@]2(C)O[C@H]2CC/C(C)=C/[C@@H](OC(C)=O)[C@]2(C)[C@@H]1[C@H]([C@]1(C)CO1)C[C@@H]2OC(C)=O`, the IC50 (in test [1]; in the test on NCI-H1299; in the test on A549; in the test with DU-145; with NCI-H292; in test [2]) was above 50 µM each time. The half-inhibitory concentration (IC50) in the test with PC-3 is above 50 µM.

As for `CC(C)[C@H]1CC[C@]2(C)C[C@]3(O)C(=CC(=O)[C@H]3C)[C@@H](C)CC[C@@H]12` [ANADENSIN], the IC50 is 31.1 µM in test [1]; 34.7 µM with NCI-H1299; above 50 µM in the test on A549; above 50 µM in the test on DU-145; above 50 µM with NCI-H292; above 50 µM in test [2]. The compound also gave an IC50 in the test on PC-3 above 50 µM.

What is called IC50 is the point on the concentration scale where inhibition reaches its midpoint. A higher IC50 goes with weaker potency in that assay.
